Data set [1] deals with Schistosoma mansoni. Nature of the data set: Antischistosomal activity against Schistosoma mansoni assessed as parasite killing after 2 hrs. In kind it is functional, organism-based. The procedure, abridged: (§1)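 Cultured ex vivo worms were exposed to 10 μM compound. Worm effects were scored by visual examination at time points over a 72 h time-course.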
Data set [2] relates to Schistosoma mansoni. Nature of the data set: Antischistosomal activity against Schistosoma mansoni assessed as induction of parasite mortality after 8 hrs. In kind it is functional. Details: concentration or dose not given beside the values. In short, it runs like this:
as §1

For data set [3], the system named is Schistosoma mansoni. Nature of the data set: Antischistosomal activity against Schistosoma mansoni assessed as parasite killing after 4 hrs. In kind it is functional. The procedure, abridged: as §1
The subject of data set [4] is Schistosoma mansoni. As to the kind of experiment: Antischistosomal activity against Schistosoma mansoni assessed as induction of parasite mortality after 72 hrs. On the set-up: concentration or dose not given beside the values. The format is functional. In short, it runs like this: as §1
Data set [5] in a line: Induction of nitric oxide release at 10 uM in presence of cysteine. In kind it is physicochemical.
For data set [6], the target named is T1, Glutathione reductase, mitochondrial (Homo sapiens, UniProt P00390).
T1 sequence (P00390 whole entry): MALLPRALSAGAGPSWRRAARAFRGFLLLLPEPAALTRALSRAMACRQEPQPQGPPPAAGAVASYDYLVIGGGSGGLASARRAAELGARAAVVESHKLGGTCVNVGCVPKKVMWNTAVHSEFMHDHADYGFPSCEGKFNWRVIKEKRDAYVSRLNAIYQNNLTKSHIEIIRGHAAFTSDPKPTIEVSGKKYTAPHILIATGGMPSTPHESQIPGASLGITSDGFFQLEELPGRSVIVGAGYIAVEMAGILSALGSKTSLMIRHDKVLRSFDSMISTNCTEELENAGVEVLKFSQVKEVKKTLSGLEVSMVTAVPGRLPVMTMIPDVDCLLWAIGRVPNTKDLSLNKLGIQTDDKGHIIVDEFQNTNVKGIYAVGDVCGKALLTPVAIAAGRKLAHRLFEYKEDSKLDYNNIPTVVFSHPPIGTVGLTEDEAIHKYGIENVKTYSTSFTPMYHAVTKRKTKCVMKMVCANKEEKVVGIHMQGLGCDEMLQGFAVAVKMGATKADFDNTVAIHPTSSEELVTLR
Nature of the data set: Inhibition of human recombinant GR after 15 mins in presence of NADPH.

Data set [7] relates to Schistosoma mansoni. Nature of the data set: Antischistosomal activity against Schistosoma mansoni assessed as induction of parasite mortality after 48 hrs. In kind it is functional. On the set-up: concentration or dose not given beside the values. The procedure, abridged: as §1
The target of data set [8] is T2, Thioredoxin reductase 1, cytoplasmic (Rattus norvegicus, UniProt O89049).
T2 sequence (O89049 whole entry): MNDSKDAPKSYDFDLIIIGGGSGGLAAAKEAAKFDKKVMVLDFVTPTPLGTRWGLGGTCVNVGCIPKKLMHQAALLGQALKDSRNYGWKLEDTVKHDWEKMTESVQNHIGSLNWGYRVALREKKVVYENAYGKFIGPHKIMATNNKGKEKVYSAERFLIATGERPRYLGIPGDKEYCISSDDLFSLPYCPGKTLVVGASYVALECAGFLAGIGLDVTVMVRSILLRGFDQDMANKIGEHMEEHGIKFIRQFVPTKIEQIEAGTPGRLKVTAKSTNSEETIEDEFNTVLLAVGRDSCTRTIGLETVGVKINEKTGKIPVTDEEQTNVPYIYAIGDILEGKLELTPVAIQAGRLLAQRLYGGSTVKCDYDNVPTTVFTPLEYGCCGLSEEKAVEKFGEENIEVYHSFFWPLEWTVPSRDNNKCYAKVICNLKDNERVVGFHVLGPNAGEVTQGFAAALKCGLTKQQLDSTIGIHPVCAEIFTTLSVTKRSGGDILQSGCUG
As to the kind of experiment: Inhibition of rat recombinant TrxR1 after 10 mins.

The test system of data set [9] is Schistosoma mansoni. As to the kind of experiment: Antischistosomal activity against Schistosoma mansoni assessed as induction of parasite mortality after 16 hrs. The format is functional. Details: concentration or dose not given beside the values. In short, it runs like this:
as §1

Data set [10] can be described thus: Induction of nitric oxide release at 10 uM in presence of Schistosoma mansoni recombinant TGR. In kind it is functional.
Data set [11] relates to Schistosoma mansoni. Nature of the data set: Antischistosomal activity against Schistosoma mansoni assessed as induction of parasite mortality after 24 hrs. In kind it is functional. On the set-up: concentration or dose not given beside the values. In short, it runs like this:
as §1

Data set [12] in a line: Induction of nitric oxide release at 10 uM in presence of Schistosoma mansoni recombinant TGR and NADPH. In kind it is functional.
Data set [13] is described as follows: Reactivity with cysteine at 0.1 mM in 0.1M phosphate buffer assessed as amount of compound unreacted by HPLC.
Data set [14] addresses T3, Thioredoxin glutathione reductase (Schistosoma mansoni, UniProt Q962Y6).
T3 sequence (Q962Y6 whole entry): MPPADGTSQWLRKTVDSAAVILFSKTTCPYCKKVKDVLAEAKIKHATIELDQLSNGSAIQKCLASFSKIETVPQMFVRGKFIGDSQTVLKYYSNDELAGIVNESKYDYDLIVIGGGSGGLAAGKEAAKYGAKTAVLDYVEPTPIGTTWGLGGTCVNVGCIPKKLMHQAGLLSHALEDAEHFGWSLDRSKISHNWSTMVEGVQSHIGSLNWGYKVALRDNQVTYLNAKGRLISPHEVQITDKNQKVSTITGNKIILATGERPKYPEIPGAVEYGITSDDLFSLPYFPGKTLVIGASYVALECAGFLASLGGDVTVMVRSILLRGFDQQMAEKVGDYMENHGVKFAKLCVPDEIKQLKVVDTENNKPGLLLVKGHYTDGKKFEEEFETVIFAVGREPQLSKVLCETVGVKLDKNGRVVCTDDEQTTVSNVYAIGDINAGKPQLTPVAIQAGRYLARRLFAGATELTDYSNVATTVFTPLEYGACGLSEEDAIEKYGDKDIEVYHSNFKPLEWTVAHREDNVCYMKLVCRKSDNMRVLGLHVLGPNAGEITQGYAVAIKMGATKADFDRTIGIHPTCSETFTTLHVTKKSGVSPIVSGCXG
As to the kind of experiment: Inhibition of Schistosoma mansoni TGR.

A word on the IC50: it is the concentration at which inhibition is half-maximal.

Calls of active or inactive are those of the source. The calls are words filed in the database; no cut-off is given here.

In the case of `N#Cc1c(-c2ccc(C(F)(F)F)cc2)no[n+]1[O-]`, the outcome in data set [1] and in [3] was inactive. The Activity is 12% in data set [2]; 100% in data set [4]; 80% in data set [5]; 80% in [7]; 20% in data set [9]; 2% in data set [10]. In addition, the values for the Activity in [11] and in data set [12] were 64% and 22%, respectively. Further, the IC50 in data set [6] was 45.3 µM; in data set [8] it was less than 12.5 µM.

Turning to `N#Cc1no[n+]([O-])c1-c1ccccc1`, the values for the Activity in data set [5], in [10] and in data set [12] were 10%, less than 1% and 5%, respectively. Also, the result in [13] was Active.

In the case of `N#Cc1c(-c2cccc(Br)c2)no[n+]1[O-]`, the outcome in [1] and in [3] was inactive. Moreover, the Activity was found to be 20% in data set [2]; 100% in data set [4]; 70% in [5]; 100% in [7]; 39% in data set [9]; 2% in [10]. In addition, the Activity in data set [11] was found to be 100%; in [12], 19%. The IC50 in data set [6] was more than 50 µM; in data set [8], 150 µM.

For the compound `COc1cccc(-c2no[n+]([O-])c2C#N)c1`, the outcome in data set [1], in data set [2], in data set [3] and in data set [9] was inactive. The Activity in [4] came to 20%; in [5] it was 52%; in data set [7] it was 12%; in data set [10] it was 2%; in data set [11] it was 7%; in data set [12] it was 9%. The results for the IC50 in data set [6] and in [8] were more than 50 µM and more than 400 µM, respectively.

For the compound `[O-][n+]1onc(-c2ccccc2)c1CO`, the IC50 in data set [6] was more than 50 µM; in data set [8] it was more than 400 µM.

In the case of `NC(=O)c1c(-c2ccccc2)no[n+]1[O-]`, the outcome in [1] and in [3] was inactive. In addition, the Activity in [2] is 12%; in [4] it was 100%; in [7] it was 100%; in [9], 27%; in data set [11], 60%. For the same compound, the IC50 was more than 50 µM in data set [6], more than 400 µM in [8] and 17.8 µM in [14].

Turning to `N#Cc1c(-c2cccc(O)c2)no[n+]1[O-]`, the result in [1], in data set [3], in data set [4], in data set [7], in data set [9] and in data set [11] was inactive.

Regarding `Cc1ccc(-c2no[n+]([O-])c2C#N)cc1`, the outcome in data set [1], in data set [2] and in data set [3] was inactive. Moreover, the Activity was determined as 70% in data set [4]; 58% in data set [5]; 55% in data set [7]; 15% in data set [9]; 1% in data set [10]; 50% in data set [11]. Moreover, the Activity in [12] was determined as 15%. The IC50 in [6] was more than 50 µM; in data set [8], more than 400 µM.

`COc1ccccc1-c1no[n+]([O-])c1C#N`: the result in data set [1] and in data set [3] was inactive. For the same compound, the Activity in data set [4] stood at 60%; in [7], 50%; in data set [9], 11%; in data set [11], 40%.

Turning to `COc1ccc(-c2no[n+]([O-])c2C#N)cc1`, the result in data set [1], in [2] and in data set [3] was inactive. In addition, the Activity in data set [4] is 100%; in data set [5], 55%; in [7], 60%; in [9], 10%; in data set [10] it was 2%; in data set [11] it was 29%. Besides, the Activity in data set [12] amounted to 10%. Besides, the IC50 in [6] is more than 50 µM; in data set [8], more than 400 µM.

As to `N#Cc1c(-c2ccco2)no[n+]1[O-]`, the outcome in data set [1] and in [3] was inactive. For the same compound, the Activity turned out to be 10% in [2]; 100% in data set [4]; 60% in [5]; 100% in data set [7]; 40% in data set [9]; 2% in data set [10]. The results for the Activity in [11] and in data set [12] were 70% and 16%, respectively. In addition, the values for the half-inhibitory concentration (IC50) in data set [6], in data set [8] and in data set [14] were more than 50 µM, 350 µM and 2.8 µM, respectively.

Turning to `N#Cc1nonc1-c1ccccc1`, the Activity in data set [5] is 7%; in data set [10], less than 1%; in data set [12], 3%.

Regarding `O=C(O)c1c(-c2ccccc2)no[n+]1[O-]`, the result in data set [1], in data set [2], in data set [3], in data set [4], in data set [7] and in data set [9] was inactive. Besides, the result in data set [11] was inactive. The Activity in [5] is 10%; in data set [10], 2%; in data set [12], 7%. In addition, the IC50 was more than 50 µM in data set [6], more than 400 µM in data set [8] and 0.63 µM in data set [14].

Regarding `N#Cc1c(-c2ccc(F)cc2)no[n+]1[O-]`, the result in [1] and in data set [3] was inactive. Further, the Activity was 5% in [2]; 100% in data set [4]; 50% in data set [5]; 100% in data set [7]; 15% in data set [9]; less than 1% in data set [10]. The Activity in data set [11] was 72%; in data set [12], 13%. Besides, the values for the IC50 in data set [6] and in data set [8] were more than 50 µM and 300 µM, respectively.

As for `N#Cc1c(-c2cccc(C(F)(F)F)c2)no[n+]1[O-]`, the outcome in data set [1] and in data set [3] was inactive. Moreover, the Activity in data set [2] was 7%; in data set [4], 100%; in [5], 78%; in data set [7] it was 100%; in data set [9], 25%; in [10], 2%. Moreover, the Activity came out at 54% in data set [11] and 20% in [12]. For the same compound, the results for the IC50 in data set [6] and in data set [8] were more than 50 µM and 250 µM, respectively.

The values above are taken from ChEMBL document CHEMBL1155233, “Structure mechanism insights and the role of nitric oxide donation guide the development of oxadiazole-2-oxides as therapeutic agents against schistosomiasis” (J Med Chem, 2009).
